ChEMBL document CHEMBL1240506, “Identification and development of novel inhibitors of Toxoplasma gondii enoyl reductase” (J Med Chem, 2010)
pIC50: −log10 of the molar value. Values after ≈ are worked out from the molar mass of the structure shown. Active and inactive are the calls of the source. The calls are words filed in the database; no cut-off is given here.

What was measured:
[1] = test system: Toxoplasma gondii; assay: Antiparasitic activity against Toxoplasma gondii infected in HFF after 24 hrs by [3H]uracil incorporation assay; type: functional
Method in brief: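 Human foreskin fibroblasts were infected with T. gondii tachyzoites and given 1 h to invade before inhibitors were added. Cultures ran 3 days, then 3H-uracil was added for a further day. Parasite growth was read as uracil incorporation by liquid scintillation counting. MIC50 and MIC90 are the concentrations giving 50% and 90% growth inhibition. There were 6 replicate samples per group.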

[2] = target: CYP3A4 (Homo sapiens, UniProt P08684); assay: Inhibition of CYP3A4 at 10 uM; type: ADME
Method in brief: (§1)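 Inhibition was measured against recombinant CYP450 isozymes 2C9, 2D6 and 3A4, each with compound at 10μM, and reported as percent inhibition.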

[3] = target: CYP2D6 (Homo sapiens, UniProt P10635); assay: Inhibition of CYP2D6 at 10 uM; type: ADME; method in brief: as §1
[4] = target: T1, Enoyl-acyl carrier reductase (Toxoplasma gondii, UniProt Q6UCJ9); assay: Inhibition of Toxoplasma gondii enoyl reductase
T1 sequence (Q6UCJ9 whole entry): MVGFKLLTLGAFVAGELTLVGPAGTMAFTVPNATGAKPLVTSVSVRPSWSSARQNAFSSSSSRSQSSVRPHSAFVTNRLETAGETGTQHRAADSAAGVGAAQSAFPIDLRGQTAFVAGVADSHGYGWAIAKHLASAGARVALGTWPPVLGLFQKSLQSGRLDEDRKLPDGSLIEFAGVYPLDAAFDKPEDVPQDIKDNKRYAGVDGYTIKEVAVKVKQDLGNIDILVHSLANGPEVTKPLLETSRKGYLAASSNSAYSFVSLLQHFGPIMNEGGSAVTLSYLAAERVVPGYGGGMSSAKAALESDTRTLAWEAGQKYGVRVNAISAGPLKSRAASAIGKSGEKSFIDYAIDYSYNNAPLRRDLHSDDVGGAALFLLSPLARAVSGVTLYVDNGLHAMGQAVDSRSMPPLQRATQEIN
Method in brief: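 Recombinant TgENR (20 nM) was assayed in 100 mM Na/K phosphate pH 7.5, 150 mM NaCl and 100 μM NADH. Compounds were added in DMSO (2% final), and reactions were started at 25°C with 100 μM crotonyl-CoA. NADH consumption was followed at 340 nm.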

[5] = target: CYP2C9 (Homo sapiens, UniProt P11712); assay: Inhibition of CYP2C9 at 10 uM; type: ADME; method in brief: as §1
[6] = test system: Toxoplasma gondii; assay: Antiparasitic activity against Toxoplasma gondii RH infected in ip dosed CD1 mouse; type: functional, organism-based
Method in brief: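 CD1 mice were infected intraperitoneally with 2000 RH (Type 1) parasites, a lethal inoculum. Inhibitors were given intraperitoneally at 10mg/kg. Read-outs were peritoneal parasite burden by microscopy at day 5 and survival up to day 5 post-infection. There were 6 mice per group.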

[7] = test system: HFF; assay: Toxicity to HFF at highest concentration; type: cell-based; settings: human
Method in brief: (§2)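 Host-cell toxicity was tested on non-confluent fibroblast monolayers by 3H-thymidine incorporation, alongside visual inspection of monolayer integrity. Testing ran simultaneously with the parasite inhibition assay, and the highest concentration tested was scored.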

[8] = test system: HFF; assay: Toxicity to HFF; type: cell-based; settings: human; method in brief: as §2
[9] = Metabolic stability in human liver microsome assessed as compound remaining after 60 mins; type: ADME; settings: liver microsomes, read-out: INH
Method in brief: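 Compounds were incubated with pooled human liver microsomes for 60 minutes, and the percentage of parent compound remaining was measured.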

Chain of CYP2D6 (P10635 whole entry): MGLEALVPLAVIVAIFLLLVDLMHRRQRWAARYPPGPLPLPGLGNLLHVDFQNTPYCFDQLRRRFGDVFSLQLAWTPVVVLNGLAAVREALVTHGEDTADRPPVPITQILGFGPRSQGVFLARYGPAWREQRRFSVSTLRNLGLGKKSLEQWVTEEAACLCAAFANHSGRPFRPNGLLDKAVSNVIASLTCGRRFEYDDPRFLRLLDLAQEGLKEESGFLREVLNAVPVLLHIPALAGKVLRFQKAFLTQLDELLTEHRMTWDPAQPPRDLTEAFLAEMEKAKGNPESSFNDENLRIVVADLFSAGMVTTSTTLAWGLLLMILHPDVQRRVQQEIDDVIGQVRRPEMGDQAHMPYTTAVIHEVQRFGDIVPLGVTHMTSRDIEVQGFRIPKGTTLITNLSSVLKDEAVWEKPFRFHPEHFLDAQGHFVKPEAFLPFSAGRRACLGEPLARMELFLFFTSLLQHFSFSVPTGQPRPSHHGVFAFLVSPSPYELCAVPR
Chain of CYP2C9 (P11712 whole entry): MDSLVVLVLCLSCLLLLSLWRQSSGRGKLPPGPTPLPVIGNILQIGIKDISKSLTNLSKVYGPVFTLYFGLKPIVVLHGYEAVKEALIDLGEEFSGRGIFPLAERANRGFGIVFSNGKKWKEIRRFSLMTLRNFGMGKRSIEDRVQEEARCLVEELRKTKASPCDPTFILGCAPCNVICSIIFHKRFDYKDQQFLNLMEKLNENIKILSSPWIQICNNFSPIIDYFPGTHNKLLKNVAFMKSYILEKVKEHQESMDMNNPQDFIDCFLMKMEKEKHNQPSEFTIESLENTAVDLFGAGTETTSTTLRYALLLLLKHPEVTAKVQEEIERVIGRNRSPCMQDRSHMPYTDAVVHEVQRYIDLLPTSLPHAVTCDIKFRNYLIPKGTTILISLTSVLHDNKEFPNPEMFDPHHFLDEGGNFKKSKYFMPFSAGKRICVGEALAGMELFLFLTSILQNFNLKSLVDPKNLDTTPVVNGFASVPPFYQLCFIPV
Chain of CYP3A4 (P08684 whole entry): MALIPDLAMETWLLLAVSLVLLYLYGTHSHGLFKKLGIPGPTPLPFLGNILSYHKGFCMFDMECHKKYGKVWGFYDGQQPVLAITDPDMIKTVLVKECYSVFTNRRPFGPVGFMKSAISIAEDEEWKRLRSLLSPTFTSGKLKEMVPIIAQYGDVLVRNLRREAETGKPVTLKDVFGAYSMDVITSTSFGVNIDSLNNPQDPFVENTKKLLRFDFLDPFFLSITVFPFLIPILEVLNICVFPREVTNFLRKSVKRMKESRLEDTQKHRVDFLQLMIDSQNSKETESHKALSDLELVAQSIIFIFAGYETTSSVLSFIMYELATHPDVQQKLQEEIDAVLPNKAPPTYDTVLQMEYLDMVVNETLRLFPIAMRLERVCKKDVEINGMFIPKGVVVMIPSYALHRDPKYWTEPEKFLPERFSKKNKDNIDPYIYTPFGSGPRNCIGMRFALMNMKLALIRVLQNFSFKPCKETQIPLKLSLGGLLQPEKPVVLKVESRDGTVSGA

SMILES | MIC50 [1] [µM] | MIC90 [1] [µM] | inhibition at 10 µM [2] [%] | inhibition at 10 µM [3] [%] | pIC50 [4] | inhibition at 10 µM [5] [%] | Activity [6] | Activity [7] | Activity [8] [µM] | remaining at 1 h [9] [%]
CCCc1ccc(Oc2ccc(C#N)cc2Cl)c(O)c1 | 3 (≈ 0.863 µg/mL) | 5 (≈ 1.44 µg/mL) | < 22 | < 22 | > 7.70 | > 85 | Active | Non-toxic | 5 | 45.1
O=[N+]([O-])c1ccc(Oc2ccc(Cl)cc2O)c(Cl)c1 | 4 (≈ 1.2 µg/mL) | 6 (≈ 1.8 µg/mL) | < 22 | < 22 | – | > 85 | Active | Non-toxic | 4 | 51.2
Oc1cc(Cl)ccc1Oc1cccnc1 | > 6 | > 6 | – | – | 5.55 | – | – | Non-toxic | > 6 | –
CCCc1ccc(Oc2ccc([N+](=O)[O-])cc2)c(O)c1 | 6 (≈ 1.64 µg/mL) | > 6 | – | – | > 7.70 | – | – | Non-toxic | > 6 | –
CC(C)(C)C(=O)Oc1cc(Cl)ccc1Oc1ccc(Cl)cc1Cl | 4 (≈ 1.49 µg/mL) | 6 (≈ 2.24 µg/mL) | – | – | 5.52 | – | – | Non-toxic | > 6 | –
CCCc1ccc(Oc2ccc([N+](=O)[O-])cc2Cl)c(O)c1 | 4 (≈ 1.23 µg/mL) | 6 (≈ 1.85 µg/mL) | – | – | > 7.70 | – | – | Non-toxic | 1.5 | –
